13 compounds from ChEMBL document CHEMBL1124658, “Conformationally restricted analogues of the muscarinic agent N-methyl-N-(1-methyl-4-pyrrolidino-2-butynyl)acetamide” (J Med Chem, 1989) can be followed below.

By Ki is commonly meant the dissociation constant of the complex between target and ligand, obtained from inhibition or displacement. The term EC50 denotes the concentration that produces a half-maximal response. A high value points to lower potency in that assay. As usually defined, the Kd is the free concentration of one partner at which half of the binding sites on the other are occupied at equilibrium, for simple one-to-one binding.

Assay [1] concerns the target Muscarinic acetylcholine receptor. The experiment in a line: Compound was tested for the concentration that inhibited the specific binding of (-)-[3H]-NMS to muscarinic acetylcholine receptor in the rat cerebral cortex. Type of assay: tissue-based. The procedure, abridged: (§1)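 Rat (male Sprague–Dawley, 200–300 g) cerebral cortex homogenate, 10 mg wet tissue/mL in 50 mM Na–K phosphate pH 7.4. Incubated 30 min at 30 °C with 0.3 nM (–)-[3H]NMS plus unlabelled ligand; filtration assay. Nonspecific binding with 10 μM atropine. IC50 from one-site competition fit, corrected by Cheng–Prusoff to Ki; three experiments in triplicate.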

Assay [2] is filed under the species Cavia porcellus. The experiment in a line: In vitro effective concentration required to elicit half-maximal contractile response in guinea pig ileum.
For assay [3], the species on record is Cavia porcellus. Briefly: Maximum contractile response relative to that elicited by carbachol in guinea pig ileum. Type of assay: functional. The procedure, abridged:
(§2)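 Guinea pig ileum in Tyrode (pH 7.4, 0.3 mM hexamethonium), 37 °C, isotonic contractions at 1 g tension; cumulative agonist concentration–response curves, concentration raised stepwise by a factor of 2.15; maximal contraction expressed relative to the carbachol maximum. Three determinations, each in triplicate.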

Assay [4] concerns the target Muscarinic acetylcholine receptor. Briefly: Compound was tested for the concentration that inhibited the specific binding of (-)-[3H]-NMS to muscarinic receptor in the rat cerebral cortex. Type of assay: tissue-based. An outline of the steps: as §1
For assay [5], the species on record is Cavia porcellus. Briefly: Equilibrium dissociation constant of the compound-receptor complex was determined by its ability to antagonize carbachol-induced contractions in the ileum (spasmolytic activity). The class given is functional. The procedure, abridged:
(§3)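 Isolated guinea pig ileum in Tyrode solution (pH 7.4, 0.3 mM hexamethonium), 37 °C, isotonic recording at 1 g tension. Cumulative carbachol concentration–response curves (stepwise ×2.15) with at least three antagonist concentrations; dissociation constant from shifts, Schild slope checked where range allowed. Three determinations in triplicate.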

The species entered for assay [6] is Mus musculus. Briefly: Antimuscarinic activity in intact mice was determined as the dose required to double the dose of oxotremorine inducing a predetermined tremor intensity. The class given is functional. The procedure, abridged: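 Male Swiss–Webster mice (24–32 g), groups of six or more; antagonist given ip 200 μmol/kg, untreated controls. After 20 min, oxotremorine ED50 (iv) estimated by up-and-down method, end point intermittent spontaneous grade 2 tremor. Active compounds tested at two further doses; oxotremorine ED50 plotted against antagonist dose, dose doubling it found by linear regression.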

The species named for assay [7] is Mus musculus. Briefly: Antimuscarinic activity in intact mice was determined as the dose required to double the dose of oxotremorine inducing a predetermined tremor intensity. Type of assay: functional. The procedure, abridged:
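Male Swiss–Webster mice (24–32 g) were given the compound ip at 200 μmol/kg in groups of six or more, with six untreated controls. Twenty minutes later the oxotremorine ED50 (iv) was found by the up-and-down method, with intermittent spontaneous grade 2 tremor as end point. Active compounds were tested at two more doses, and the doubling dose came from linear regression of oxotremorine ED50 against antagonist dose.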

The species entered for assay [8] is Cavia porcellus. Briefly: Dissociation constant of the compound-receptor complex. The class given is functional. An outline of the steps:
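Guinea pig ileum in Tyrode solution (pH 7.4) with 0.3 mM hexamethonium at 37 °C, contractions recorded isotonically at 1 g tension. Cumulative carbachol concentration–response curves were built in steps of a factor of 2.15, in the presence of at least three antagonist concentrations. Antagonism was analysed by Schild plots.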

Assay [9] is filed under the species Cavia porcellus. The experiment in a line: Equilibrium dissociation constant of the compound-receptor complex was determined by its ability to antagonize carbachol-induced contractions in the ileum (spasmolytic activity). The class given is functional. An outline of the steps: as §3
For assay [10], the species on record is Cavia porcellus. Briefly: Maximum contractile response relative to that elicited by carbachol. Type of assay: functional. An outline of the steps: as §2
For assay [11], the species on record is Cavia porcellus. The experiment in a line: In vitro effective concentration required to elicit half-maximal contractile response in guinea pig ileum. The source holds these as a separate data set.
For assay [12], the target named is Muscarinic acetylcholine receptor. The experiment in a line: Compound was tested for the concentration that inhibited the specific binding of (-)-[3H]-NMS to muscarinic receptor in the rat cerebral cortex. The class given is tissue-based. An outline of the steps:
as §1

Turning to `CC(=O)N1CCCC1C#CC[N+](C)(C)C.[I-]` (stereo not drawn), the Ki in assay [1] came to 6.1 µM. In the assay filed under Cavia porcellus [2], this compound yielded a concentration for a half-maximal effect (EC50) of 7.5 µM. Also, the Emax in the assay filed under Cavia porcellus [3] worked out at 0.8.
Turning to `CN1C(=O)CCC1C#CC[N+](C)(C)C.[I-]` (stereo not drawn), the Ki in [1] is 145 µM. Moreover, the concentration for a half-maximal effect (EC50) in the assay filed under Cavia porcellus [2] is > 500 µM. Further, in the assay listed under Cavia porcellus [3], the Emax is on record as <0.6.
On to `CC(=O)N1CCCC1C#CCN(C)C` (stereo not drawn), for which the Ki in assay [4] was determined as 25.4 µM. In the assay listed under Cavia porcellus [5], the Kd was found to be 125 µM. Besides, in the assay filed under Mus musculus [6], the Tremorolytic dose is 119 µM/kg. This compound gave an Emax in the assay filed under Cavia porcellus [3] of 0.
For the compound `CN1[C@@H]2CC[C@H]1C[C@@H](OC(=O)C(CO)c1ccccc1)C2` (stereo partly drawn) [ATROPINE], the Tremorolytic dose in the assay filed under Mus musculus [7] worked out at 0.57 µM/kg. For the same compound, binding in the assay listed under Cavia porcellus [8] was put at a Kd of 0.0009 µM.
Consider `CC(=O)N1C(=O)CCC1C#CCN(C)C` (stereo not drawn), for which the inhibition constant Ki in assay [1] was 53.2 µM. In the assay listed under Cavia porcellus [9], this compound returned a Kd of 95.6 µM. The Tremorolytic dose in the assay filed under Mus musculus [6] came out at 160 µM/kg. In the assay filed under Cavia porcellus [3], this compound registered an Emax of 0.
As for `C[N+](C)(C)CCOC(N)=O.[Cl-]` [CARBACHOL], the Emax in the assay filed under Cavia porcellus [10] was 1. This compound registered an EC50 in the assay filed under Cavia porcellus [11] of 0.1 µM. The same compound gave an equilibrium dissociation constant (Kd) in the assay listed under Cavia porcellus [8] of 15.3 µM.
`CC(=O)N(C)C(C)C#CCN1CCCC1` (stereo not drawn): the Tremorolytic dose in the assay filed under Mus musculus [6] is 0.6 µM/kg. In the assay listed under Cavia porcellus [3], this compound displayed an Emax of 0.83.
Consider `CC(=O)N1C(=O)CCC1C#CCN1CCCC1` (stereo not drawn), for which the Ki in assay [1] was found to be 0.78 µM. Besides, binding in the assay listed under Cavia porcellus [9] was put at a Kd of 1.43 µM. This compound yielded a Tremorolytic dose in the assay filed under Mus musculus [6] of 3.5 µM/kg. The compound further had an Emax in the assay listed under Cavia porcellus [3] of 0.
As to `CC(=O)N1CCCC1C#CCN1CCCC1` (stereo not drawn), the Tremorolytic dose in the assay listed under Mus musculus [7] was found to be 6.3 µM/kg. The same compound gave a Ki in assay [12] of 0.67 µM. For the same compound, the Kd in the assay listed under Cavia porcellus [9] came out at 1.4 µM. This compound returned an Emax in the assay filed under Cavia porcellus [3] of 0.
For the compound `CN1C(=O)CCC1C#CCN1CCCC1` (stereo not drawn), the Ki in [12] came to 18.3 µM. In the assay listed under Cavia porcellus [10], this compound yielded an Emax of 0. The equilibrium dissociation constant (Kd) in the assay filed under Cavia porcellus [8] was 45.3 µM. Besides, the Tremorolytic dose in the assay filed under Mus musculus [6] was 78.3 µM/kg.
As to `CC(=O)N1C(=O)CCC1C#CC[N+](C)(C)C.[I-]` (stereo not drawn), in assay [1], the Ki was found to be 6.4 µM. Further, in the assay listed under Cavia porcellus [2], the response was half-maximal at 13.4 µM (EC50). The compound further had an Emax in the assay listed under Cavia porcellus [3] of 0.78.
In the assay filed under Cavia porcellus [9], `CC(=O)N(C(C)=O)C(C)C#CCN1CCCC1` (stereo not drawn) yielded a Kd of 0.28 µM. This compound registered a Tremorolytic dose in the assay filed under Mus musculus [6] of 3.2 µM/kg. For the same compound, the Emax in the assay filed under Cavia porcellus [3] is listed as 0.
With `CN(C)CC#CC1CCC(=O)N1C` (stereo not drawn), in assay [1], the Ki was determined as 204 µM. The affinity in the assay listed under Cavia porcellus [9], expressed as Kd, was 496 µM. For the same compound, the Tremorolytic dose in the assay listed under Mus musculus [6] is >200 µM/kg. Further, in the assay listed under Cavia porcellus [3], the Emax is recorded as 0.
